Laboratory results taken from PMC4954844 (European Journal of Drug Metabolism and Pharmacokinetics, 2015).
Where two headings read alike, the source gives them in different places.

Assays:
[1] = system: human liver microsomes (CYP1A2 and a non-cytochrome P450 enzyme); settings: biphasic, ref Lee and Slattery [1997]; cited from earlier work
[2] = PBPK simulation and clearance scaling of LSF to a 70-kg human subject
[3] = system: human liver microsomes (CYP3A4, CYP2A6); settings: biphasic, cited from earlier work
[4] = Urinary excretion of unchanged LSF in mice; type: in vivo; settings: 50 mg/kg i.v., within 4 h, unpublished data
Summary of the method: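 Three mice received 50 mg/kg intravenously and were housed in metabolic cages. All urine was collected at 2 and 4 h post-dose with volumes recorded. Unchanged drug was quantified by the chiral HPLC-UV method after validation for murine urine, expressed as percent of dose excreted within 4 h.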

[5] = Human pharmacokinetic study of LSF; type: in vivo; settings: plasma, iv, 3 mg/kg
[6] = ref Nicklasson et al. [2002], cited from earlier work
[7] = type: in vivo, male Crl:CD-1 mice
Summary of the method: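 Male Crl:CD-1 mice (8–10 weeks, bred in-house) were fasted overnight with water and dosed at 50 mg/kg into the tail vein. 3–4 per time point were exsanguinated up to 60 min. Serum was clotted at room temperature, then spun. Brain, muscle, kidneys, liver, gut and lungs were homogenized 1:4 w/v in 0.1 M PBS. Samples were stored at −80 °C.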

[8] = mice, ref Wyska et al. [2007], cited from earlier work
[9] = ref Bursten et al. [1998], cited from earlier work
[10] = CYP2A6, ref Shin and Slattery [1998]
[11] = CYP3A4, ref Shin and Slattery [1998]
[12] = mice, final PBPK model estimate

SMILES: C[C@@H](O)CCCCn1c(=O)c2c(ncn2C)n(C)c1=O [LSF, (−)-R-1-(5-hydroxyhexyl)-3,7-dimethylxanthine]
- K M, formation of pentoxifylline from LSF, second (high K M) enzyme [1]: 158 µM
- V max, formation of pentoxifylline from LSF, second (high K M) enzyme [1]: 0.928 nmol/min/mg
- in vivo whole liver intrinsic clearance ([2]; calculated from human liver microsome Vmax/KM data and Eq. 11): 1,545.24 ml/min
- plasma hepatic clearance ([2]; calculated from the in vivo intrinsic clearance (Eq. 12)): 477.54 mL/min
- K M, lisofylline diol formation, high K M enzyme [3, 10]: 4230 µM
- V max, lisofylline diol formation, high K M enzyme [3, 10]: 0.429 nmol/min/mg of protein
- K M, lisofylline diol formation, low K M enzyme [3, 11]: 23 µM
- V max, lisofylline diol formation, low K M enzyme [3, 11]: 0.0565 nmol/min/mg of protein
- mean percentage of LSF dose excreted unchanged with urine [4]: 0.71 ± 0.13%
- clearance [5]: 1280 mL/min
- fraction unbound (fu) in human plasma ([6]; human plasma): 0.54
- blood to plasma LSF concentration ratio (CB/Cp) ([6]; human): 0.77
- Kp ([7]; male, Crl:CD-1, mouse, brain/serum, iv, 50 mg/kg): 0.345
- Kp ([7]; male, Crl:CD-1, mouse, gut/serum, iv, 50 mg/kg): 0.892
- clearance ([7]; male, Crl:CD-1, mouse, intravenous, 50 mg/kg): 5.43 mL/min
- concentration at 60 min ([7]; male, Crl:CD-1, mouse, iv, 50 mg/kg): < 1 µg/mL
- Kp ([7]; male, Crl:CD-1, mouse, kidneys/serum, iv, 50 mg/kg): 0.777
- Kp ([7]; male, Crl:CD-1, mouse, liver/serum, iv, 50 mg/kg): 0.859
- Kp ([7]; male, Crl:CD-1, mouse, lungs/serum, iv, 50 mg/kg): 0.758
- Kp ([7]; male, Crl:CD-1, mouse, muscle/serum, iv, 50 mg/kg): 0.64
- clearance ([7]; male, Crl:CD-1, mouse, serum, iv, 50 mg/kg): 1.44 mL/min
- K M (LSF concentration at 50 % of the maximum rate of metabolism) [7, 12]: 1.777 µg/mL
- V max (maximum rate of metabolism) [7, 12]: 9.644 µg/min
- first-order absorption rate constant (ka) ([8]; oral administration): 0.024 min⁻¹
- fraction of the dose absorbed following oral administration (F) ([8]; oral administration): 0.16
- bioavailability ([8]; oral): 16%
- maximum concentration (C max), observed ([9]; human subjects, oral 6 mg/kg): 0.226 ± 0.0991 µg/mL
- time to C max, observed ([9]; human subjects, oral 6 mg/kg): 0.53 ± 0.26 h
- bioavailability ([9]; humans, oral): 5.9%
